# Bioassay records deposited in PubChem BioAssay by several laboratories.
# The list is not random: actives were taken first. Their share in the collection is about 2.3%.
# TRPC4 inh = TRPC4 (mouse) channel inhibition; Q9QUQ5; HEK293 TRPC4beta/mu-opioid, DAMGO-evoked Fluo4 calcium flux; hits give low values; B-score at 10 µM; 300,000 compounds, 0.39% hits;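 active means B-score over 3 SD under the library average, no early fluorescence shift, positive overall ratio signal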
# Target sequence (Q9QUQ5 whole entry, looked up): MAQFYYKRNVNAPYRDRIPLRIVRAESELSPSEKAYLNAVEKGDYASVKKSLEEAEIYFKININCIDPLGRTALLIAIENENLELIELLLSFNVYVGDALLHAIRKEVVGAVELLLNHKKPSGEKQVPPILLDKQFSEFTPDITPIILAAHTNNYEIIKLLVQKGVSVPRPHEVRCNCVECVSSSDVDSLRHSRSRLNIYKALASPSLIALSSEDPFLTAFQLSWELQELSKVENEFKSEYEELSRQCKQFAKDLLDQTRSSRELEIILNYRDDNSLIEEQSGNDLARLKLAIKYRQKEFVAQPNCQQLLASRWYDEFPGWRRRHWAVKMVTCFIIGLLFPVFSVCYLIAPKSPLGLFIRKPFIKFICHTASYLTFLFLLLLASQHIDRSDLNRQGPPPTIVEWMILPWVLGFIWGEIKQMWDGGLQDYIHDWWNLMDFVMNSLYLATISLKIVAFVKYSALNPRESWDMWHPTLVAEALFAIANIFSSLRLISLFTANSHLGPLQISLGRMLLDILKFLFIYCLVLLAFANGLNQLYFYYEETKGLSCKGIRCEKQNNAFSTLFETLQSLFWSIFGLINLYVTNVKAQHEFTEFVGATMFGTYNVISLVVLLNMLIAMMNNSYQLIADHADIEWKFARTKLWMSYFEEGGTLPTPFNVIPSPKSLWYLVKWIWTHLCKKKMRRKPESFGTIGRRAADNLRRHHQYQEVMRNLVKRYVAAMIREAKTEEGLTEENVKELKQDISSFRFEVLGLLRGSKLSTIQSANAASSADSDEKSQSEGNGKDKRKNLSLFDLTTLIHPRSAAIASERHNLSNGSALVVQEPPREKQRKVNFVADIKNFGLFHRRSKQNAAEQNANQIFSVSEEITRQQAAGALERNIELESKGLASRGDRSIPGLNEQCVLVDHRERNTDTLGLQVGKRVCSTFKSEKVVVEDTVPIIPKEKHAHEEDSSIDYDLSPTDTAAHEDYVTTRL
#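 Assay system – HEK293 line stably carrying TRPC4beta and mu-opioid receptor · Doses – single dose · Detection – Fluo4 calcium-dye fluorescence, kinetic read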
# CR mimetic SO = yeast age-related superoxide inhibition as caloric restriction mimetic. S. cerevisiae aged cells, superoxide DHE fluorescence; hits give low values. superoxide response (% of plate mean), % at 10 µM. 330,000 compounds, 0.18% hits;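 active means superoxide response under a set limit, about three screen SD below normal, cut at about 65% in these data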;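 further: yeast aged for seven days with compound at 30 °C before DHE staining; 100% = average MFI of all compound-treated wells on the plate with controls excluded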
# TRPC6 activator = activates the mouse TRPC6 cation channel | Q61143 | HEK293-TRPC6 membrane potential dye fluorescence; hits give high values | B-score at 10 µM | 310,000 compounds, 0.13% hits;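 active means B-score of the integrated fluorescence ratio above library mean plus 3 SD, and starting fluorescence ratio within library mean plus 5 SD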;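 further: higher score means more depolarization so channel activation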
# TRPC6 inh = mouse TRPC6 channel inhibition. 310,000 compounds, 1.1% hits. HEK293-TRPC6, membrane potential dye, ACh-evoked depolarization; hits give low values. B-score at 10 µM;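 active means B-score under library mean minus 3 SD, initial fluorescence not abnormally high, positive integrated signal ratio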;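 further: B-score derived from integrated fluorescence ratio over the kinetic read; more negative B-score means stronger inhibition of depolarization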
# TRPC4 PAM = allosteric potentiators of mouse TRPC4 channel | Q9QUQ5 | HEK293 TRPC4beta/mu-opioid, DAMGO EC20, Fluo-4 Ca2+ flux; hits give high values | B-score at 10 µM | 310,000 compounds, 0.42% hits | AID 2227;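 active means B-score of calcium response area above 5 SD of library B-scores, with initial fluorescence ratio within 5 SD of library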;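 further: B-score of integrated fluorescence ratio over time as area under calcium response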
# TRPC4 agonist = activators of mouse TRPC4 channel | Q9QUQ5 | HEK293 TRPC4beta/mu-opioid, Fluo4 calcium fluorescence; hits give high values | B-score at 10 µM | 310,000 compounds, 0.49% hits | AID 2237;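 active means B-score above 5 SD of library B-scores, and initial fluorescence ratio not above library mean plus 5 SD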;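 further: positive B-score marks a calcium rise read as TRPC4 activation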
#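 system = HEK293 cells stably co-expressing mouse TRPC4beta and mu-opioid receptor | schedule = Fluo4 dye loading 45 min at room temperature, 110 s recording | measure = B-scored integrated calcium fluorescence ratio | signal = Fluo4 calcium-sensitive dye fluorescence, kinetic, 1 Hz baseline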
# TRPC4 spec 2 = second selectivity test of TRPC6 inhibitors: effect on mouse TRPC4; shares compounds with TRPC6 inh; HEK293 TRPC4/MOR, membrane potential dye fluorescence; channel activated by saturating DAMGO dose; inhibition, % at 10 µM; 920 compounds, 42% hits; AID 2776;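 active means compounds whose fluorescence signal differed from control wells by over 3 SD, either direction, in both duplicate plates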
# TRPC4 spec = mouse TRPC4 off-target activity of TRPC6 inhibitors; shares compounds with TRPC6 inh; HEK293 TRPC4/mu-opioid, membrane potential fluorescence; 920 compounds, 61% hits; activity change, negative = inhibition, % at 10 µM;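 active means rise or fall in signal beyond 3 SD of buffer-only wells in both replicate plates, either sign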;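 further: integrated kinetic ratio of fluorescence range over baseline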
# HEK293 MPD ctr 2-1 = parental HEK293 nonspecific activity of TRPC6 inhibitors, second screen; AID 2779; signal change vs control, % at 10 µM; shares compounds with TRPC6 inh; parental HEK293 membrane potential dye fluorescence; maximal acetylcholine challenge after compound addition; 920 compounds, 31% hits;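 active means membrane potential signal moving either way by over 3 SD of the maximum-effect control, in both duplicate plates, meaning non-specific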
# HEK293 MPD ctr-1 = counter-screen for TRPC6 inhibitors: effect in parental HEK293 cells; parental HEK293 membrane potential dye fluorescence; shares compounds with TRPC6 inh; membrane potential signal change, % at 10 µM; 920 compounds, 60% hits; AID 2780;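 active means membrane potential signal shifting up or down by more than 3 SD of buffer-only wells, on both duplicate plates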
# HEK293 MPD ctr-2 = checks TRPC6 modulator effects in parental HEK293 cells | shares compounds with TRPC6 inh | membrane potential dye fluorescence | membrane potential signal change, % at 10 µM | 2,400 compounds, 51% hits | AID 488924;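 active means membrane potential signal moves up or down beyond 5 SD from buffer-only wells, on both duplicate plates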
# HEK293 MPD ctr 2-2 = parental HEK293 nonspecific activity of TRPC6 modulators, second screen; shares compounds with TRPC6 inh; membrane potential dye fluorescence; after compound, maximal acetylcholine stimulation; inhibition, % at 10 µM; 2,400 compounds, 14% hits;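 active means membrane potential signal drops by more than 5 SD from the mean control signal, in both duplicate plates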;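 further: plate controls were acetylcholine ECmax control wells for no effect and buffer only wells for full effect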
# TRPC4/MOR mod = mouse TRPC4 off-target activity of TRPC6 modulators | HEK293 TRPC4/mu-opioid, membrane potential fluorescence | shares compounds with TRPC6 inh | 2,400 compounds, 69% hits | percent change from control (negative = decrease, positive = increase), % at 10 µM;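 active means membrane potential signal moved up or down beyond 5 SD of buffer control wells, in both duplicate plates, actives on both sides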;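 further: plate controls were assay buffer wells for no effect and DAMGO maximal-effect wells for full effect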
# TRPC4/MOR inh 2 = second check of whether TRPC6 modulators also affect mouse TRPC4 | inhibition, % at 10 µM | shares compounds with TRPC6 inh | AID 488928 | 2,400 compounds, 55% hits | HEK293 TRPC4/mu-opioid, membrane potential dye fluorescence; stimulated with maximal-effect DAMGO;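 active means drop in membrane potential signal beyond 5 SD of the control wells in both duplicate plates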;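 further: TRPC4 counter screen for TRPC6 hits run under conditions tuned for TRPC6 not TRPC4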
# TRPC6 block conf = mouse TRPC6 inhibitor confirmation; HEK293-TRPC6, membrane potential dye, ACh-evoked depolarization; shares compounds with TRPC6 inh; inhibition, % at 10 µM; AID 488960; 3,300 compounds, 43% hits;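 active means fluorescence ratio falls more than 5 SD below the full-stimulation control mean, in both duplicate runs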;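 further: integrated fluorescence ratio of peak minus minimum over baseline after agonist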
# TRPC6 act conf = confirmation of mouse TRPC6 activators; shares compounds with TRPC6 inh; HEK293-TRPC6 membrane potential dye fluorescence, FDSS; activation, % at 10 µM; 2,800 compounds, 11% hits;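 active means ratio signal rise beyond 5 SD above unstimulated control wells' mean, seen in both duplicate runs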;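 further: plate controls were buffer EC0 wells for no effect and acetylcholine ECmax response for full effect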
# The depositor's hits bear a star; i = inactive; nt = not tested or not shown.
SMILES,TRPC4 inh,CR mimetic SO,TRPC6 activator,TRPC6 inh,TRPC4 PAM,TRPC4 agonist,HEK293 MPD ctr-2,HEK293 MPD ctr 2-2,TRPC4/MOR mod,TRPC4/MOR inh 2,TRPC6 block conf,TRPC6 act conf,others
O=C(c1ccc(C(=O)N2CCCc3ccccc32)s1)N1CCCc2ccccc21,i,193.2,i,-6.61*,i,i,nt,nt,nt,nt,i,nt,TRPC4 spec 2=i;TRPC4 spec=3.9%*;HEK293 MPD ctr 2-1=i;HEK293 MPD ctr-1=3.6%*
Cc1cc(N2CCOCC2)nc(NCc2ccccc2)n1,i,104.6,i,i,i,i,nt,nt,nt,nt,nt,nt,
COC(=O)c1cc(OC(=O)c2ccc(=O)[nH]c2)cc(C(=O)OC)c1,i,98.7,i,i,i,i,nt,nt,nt,nt,nt,nt,
NCC(O)COc1ccc2c(c1)OCO2 (stereo not given),i,91.5,i,i,i,i,nt,nt,nt,nt,nt,nt,
COC(=O)Cc1c[nH]c2cccc(OCC(O)CN(Cc3ccccc3)C(C)C)c12 (stereo not given),i,109.9,i,-7.2*,i,i,nt,nt,nt,nt,i,i,TRPC4 spec 2=71.5%*;TRPC4 spec=0.3%*;HEK293 MPD ctr 2-1=i;HEK293 MPD ctr-1=i
S=C(NCCc1ccccc1)Nc1ccccn1,i,127.8,i,i,i,i,nt,nt,nt,nt,nt,nt,
Cc1cc(OCCn2ccnc2)ccc1C(C)C,i,94.2,i,i,i,i,nt,nt,nt,nt,nt,nt,
c1ccc2nc3c(nc2c1)c1ccccc1n3CCN1CCOCC1,i,88.5,i,-5.12*,i,i,i,i,-8.5%*,34.0%*,i,i,
CCC(C)(C)n1nnnc1C(c1ccc2ncccc2c1)N1CCCCCC1 (stereo not given),i,89.9,i,-5.09*,i,i,i,i,28.0%*,33.0%*,i,nt,
O=C(CN1C(=O)NC2(CCCC2)C1=O)N1CCN(S(=O)(=O)c2ccccc2[N+](=O)[O-])CC1,i,109.1,i,i,i,i,nt,nt,nt,nt,nt,nt,
NS(=O)(=O)c1ccc(CCNCc2cc(Br)ccc2OCc2ccccc2F)cc1,i,111.3,i,-5.68*,i,i,i,i,i,88.0%*,56.0%*,i,
Cc1ccccc1-c1nc(CS(=O)(=O)CC(=O)N2CCc3ccccc32)c(C)o1,i,114.8,i,i,i,i,nt,nt,nt,nt,nt,nt,
C[N+]1(C)CCCC(OC(=O)C(O)(c2ccccc2)c2ccccc2)C1 (stereo not given),i,106.2,i,-12.9*,i,i,nt,nt,nt,nt,94.5%*,i,TRPC4 spec 2=i;TRPC4 spec=i;HEK293 MPD ctr 2-1=-23.0%*;HEK293 MPD ctr-1=i
CCC(C(=O)NC1CCCCC1)n1c(SCc2ccccc2F)nc2ccncc21 (stereo not given),i,84.7,i,-5.23*,i,i,i,i,i,i,i,i,
O=S(=O)(NCC1(N2CCOCC2)CCCCC1)c1ccccc1Cl,i,128.2,i,i,i,i,nt,nt,nt,nt,nt,nt,
COc1ccc(/C=N/n2c(C)nc3ccccc3c2=O)cc1OC,i,102.5,i,-6.27*,i,i,i,i,i,i,i,i,
COCCCNC(=O)CCn1nc(-c2ccc(Cl)cc2)ccc1=O,i,95.5,i,-5.24*,i,i,i,i,i,i,i,i,
CC1CCCN(C(=O)c2ccc3c(c2NCCO)C(=O)c2ccccc2C3=O)C1 (stereo not given),i,150.3,i,-5.92*,i,i,-235.0%*,i,-36.0%*,68.5%*,49.0%*,i,
O=c1ccc(-c2nc3ccccc3n2Cc2ccccc2Cl)c[nH]1,i,99.5,i,i,i,i,nt,nt,nt,nt,nt,nt,
Cc1ccc(NC(=O)CC(O)(C(F)(F)F)C(F)(F)F)c(Br)c1,i,101.0,i,-6.1*,i,i,i,i,i,i,i,nt,
Cc1cc(C)c(S(=O)(=O)c2c(C)cccc2C)c(OCC(C)C)n1,i,89.6,i,i,i,i,nt,nt,nt,nt,nt,nt,
Fc1ccc(Nc2ncnc3sc4c(c23)CCC4)cc1F,i,95.0,i,i,i,i,nt,nt,nt,nt,nt,nt,
CCCc1[nH]nc2c1C(Cc1ccccc1)C(C#N)=C(N)O2 (stereo not given),i,86.5,i,i,i,i,nt,nt,nt,nt,nt,nt,
CCN(CC(=O)NC1CCS(=O)(=O)C1)c1nc(-c2ccccc2)nc2ccccc12 (stereo not given),i,110.0,i,i,i,i,nt,nt,nt,nt,nt,nt,
Cc1cccn2c(=O)c3cc(C(=O)NCCN4CCOCC4)c(=N)n(CCc4ccccc4)c3nc12,i,99.4,i,-5.45*,i,i,i,103.5%*,i,52.5%*,i,i,
COCCCNC(=O)/C(C#N)=C/c1ccc(F)cc1,i,91.7,i,i,i,i,nt,nt,nt,nt,nt,nt,
